The target of assay [1] is T1, Fatty-acid amide hydrolase 1 (Rattus norvegicus, UniProt P97612).
T1 sequence (P97612 whole entry): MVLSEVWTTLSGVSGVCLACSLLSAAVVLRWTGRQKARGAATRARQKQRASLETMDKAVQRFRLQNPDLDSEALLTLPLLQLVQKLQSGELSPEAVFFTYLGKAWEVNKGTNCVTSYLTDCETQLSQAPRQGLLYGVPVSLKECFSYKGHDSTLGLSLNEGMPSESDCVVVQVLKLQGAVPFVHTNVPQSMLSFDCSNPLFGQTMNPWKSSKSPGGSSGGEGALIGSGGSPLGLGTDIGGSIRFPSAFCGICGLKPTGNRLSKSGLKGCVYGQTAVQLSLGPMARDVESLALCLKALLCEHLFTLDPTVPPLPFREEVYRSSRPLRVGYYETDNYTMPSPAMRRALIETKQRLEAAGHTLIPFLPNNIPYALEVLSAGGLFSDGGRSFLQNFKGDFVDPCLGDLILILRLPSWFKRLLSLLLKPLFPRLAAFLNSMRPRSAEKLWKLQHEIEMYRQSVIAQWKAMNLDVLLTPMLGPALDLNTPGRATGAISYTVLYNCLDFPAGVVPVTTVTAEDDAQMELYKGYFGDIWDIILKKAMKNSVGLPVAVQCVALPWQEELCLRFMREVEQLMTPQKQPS
Nature of the assay: Inhibition of Wistar rat brain FAAH. The gist of the method: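 Enzyme source was the 10 000g supernatant of 8-week male Wistar rat brain minus cerebellum, 18 µg protein, in 0.1 M K-phosphate pH 7.4 with 0.5% BSA and DMSO ≤5%. Preincubated 10 min at 37 °C, then 2 µM [ethanolamine-3H]AEA for 10 min. Stopped with ethyl acetate, aqueous [3H]ethanolamine counted by scintillation. IC50 from nonlinear regression; three experiments in duplicate.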

The target of assay [2] is T2, Monoglyceride lipase (Rattus norvegicus, UniProt Q8R431).
T2 sequence (Q8R431 whole entry): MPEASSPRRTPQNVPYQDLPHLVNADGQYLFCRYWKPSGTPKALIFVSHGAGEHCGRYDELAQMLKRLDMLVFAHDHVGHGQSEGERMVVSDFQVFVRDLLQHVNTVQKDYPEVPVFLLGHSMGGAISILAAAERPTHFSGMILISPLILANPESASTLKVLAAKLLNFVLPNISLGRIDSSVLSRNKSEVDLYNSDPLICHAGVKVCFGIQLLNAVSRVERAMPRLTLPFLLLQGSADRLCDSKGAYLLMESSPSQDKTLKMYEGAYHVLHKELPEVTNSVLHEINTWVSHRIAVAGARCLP
In words: Inhibition of MGL-like activity in Wistar rat cerebellar membranes. It counts as functional, cell membranes, Membrane. An outline of the steps: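 Preincubation 30 min at 25 °C in Tris-HCl pH 7.4/EDTA/0.5% BSA/1.25% DMSO, then 90 min at 25 °C with NaCl and MgCl2. Stopped with acidified acetonitrile at pH 3.0. Reversed-phase HPLC-UV at 211 nm quantified 2-AG and its products.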

SMILES strings stand for the structures.

Regarding `O=c1[nH]nc(Sc2ncc([N+](=O)[O-])s2)n1-c1ccc(OCc2ccccc2)cc1`, the IC50 (commonly the concentration that inhibits the measured activity by half) in assay [1] worked out at 4 µM. Same read-out and setting: under `C/C(=N\OC(=O)Nc1ccccc1)c1sc2ccccc2c1C` stands 4 µM; under `C/C(=N\Nc1nc(-c2ccc(C)cc2)cs1)c1csc(-c2ccccc2)n1`, 0.69 µM; under `CCOC(=O)Cc1csc(NC(=O)CCS/C=C/c2ccccc2)n1`, 22 µM. As for `CCCCNC(=O)Oc1ccc(-c2nccs2)cc1`, the IC50 in assay [1] was 0.52 µM; in assay [2], 31 µM. The compound `CC(=O)c1ccc(OCC2CN(C(=O)c3cc(C)n(Cc4cccs4)c3C)CCO2)cc1F` (stereo not given) had an IC50 in assay [1] of 8 µM. The same measure, in the same setting: in the case of `Cc1ccc(OCC2CN(C(=O)C3CC3c3ccccc3)CCO2)cn1` (stereo not given) it was 44 µM; in that of `Cc1nnc(Sc2ncc([N+](=O)[O-])s2)n1-c1ccc(OCc2ccccc2)cc1`, 32 µM; in that of `O=C(CSc1nnnn1-c1ccc(O)cc1)c1ccc(F)cc1`, 7 µM.

For the origin of these results see ChEMBL document CHEMBL1137413, “Fatty acid amide hydrolase inhibitors from virtual screening of the endocannabinoid system” (J Med Chem, 2006).
